aSyn UTR inh: 5' untranslated region of α-synuclein, MLPCN primary screen; alpha-synuclein 5'UTR reporter, inhibitor activity; inhibition, % (tested at 7.5 µM); 300,000 compounds, 0.82% hits; AID 1813; in the data active means inhibition above about 60%;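 further: H4 neuroglioblastoma cells stably carrying SNCA 5'UTR luciferase fusion; 0% = DMSO wells and 100% = positive control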
Mdm2-MdmX inh: disrupts the human Mdm2-MdmX interaction. O15151+Q00987. SaOS-2 split-luciferase Mdm2/MdmX complementation, luminescence. inhibition, % at 8 µM. 330,000 compounds, 3% hits. AID 485346;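 active means inhibition of at least 50% at 8 µM in the primary screen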
Target sequence (O15151 whole entry, looked up): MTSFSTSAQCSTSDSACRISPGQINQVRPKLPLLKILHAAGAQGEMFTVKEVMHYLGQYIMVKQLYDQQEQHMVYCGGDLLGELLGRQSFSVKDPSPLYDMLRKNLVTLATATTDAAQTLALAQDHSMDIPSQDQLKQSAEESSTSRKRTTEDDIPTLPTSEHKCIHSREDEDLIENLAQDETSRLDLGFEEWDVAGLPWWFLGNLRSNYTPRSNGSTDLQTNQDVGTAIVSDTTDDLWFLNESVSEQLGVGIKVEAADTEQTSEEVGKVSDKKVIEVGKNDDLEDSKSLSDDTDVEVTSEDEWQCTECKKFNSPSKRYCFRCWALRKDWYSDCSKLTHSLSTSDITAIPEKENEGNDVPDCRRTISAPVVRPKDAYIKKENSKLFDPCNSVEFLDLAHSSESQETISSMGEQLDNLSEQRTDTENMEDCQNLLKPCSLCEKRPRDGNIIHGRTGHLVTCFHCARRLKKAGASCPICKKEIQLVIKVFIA
Target sequence (Q00987 whole entry, looked up): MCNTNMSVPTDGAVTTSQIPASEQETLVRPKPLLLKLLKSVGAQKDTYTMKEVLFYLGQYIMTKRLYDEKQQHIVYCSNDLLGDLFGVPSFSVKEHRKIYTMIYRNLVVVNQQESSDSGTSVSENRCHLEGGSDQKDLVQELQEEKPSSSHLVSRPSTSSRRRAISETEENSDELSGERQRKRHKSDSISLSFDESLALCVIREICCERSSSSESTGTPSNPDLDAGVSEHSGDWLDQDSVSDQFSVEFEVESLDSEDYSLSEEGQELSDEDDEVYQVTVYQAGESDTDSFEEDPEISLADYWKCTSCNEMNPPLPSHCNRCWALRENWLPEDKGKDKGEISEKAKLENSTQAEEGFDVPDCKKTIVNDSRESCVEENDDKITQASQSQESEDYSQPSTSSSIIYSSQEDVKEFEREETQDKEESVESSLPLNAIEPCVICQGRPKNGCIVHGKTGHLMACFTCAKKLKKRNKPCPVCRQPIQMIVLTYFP
T cruzi repl: T. cruzi replication inhibition; AID 1885; 300,000 compounds, 1.4% hits; T. cruzi beta-gal in NIH3T3, luminescence, 90 h; inhibition, % (concentration not given with the values);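 active means mean inhibition across valid replicates above about 55%, limit read from the data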;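 further: signal also drops with host cell toxicity which is not excluded here; 0% = plate median of DMSO wells and 100% = zero luminescence signal; higher percent means less beta-gal luminescence so fewer parasites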
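Material: NIH/3T3 host cells with β-galactosidase reporter T. cruzi; Input: 5,000 host fibroblasts per well; Medium: DMEM, 2% fetal bovine serum; Compound: 50 nL DMSO compound solution per well; Schedule: 3 h host attachment, then at least 90 h co-culture; Detection: luminescent β-galactosidase signal after 60 min lysis.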
SKKanGAS inh: blocks kanamycin growth of S. pyogenes SKKanGAS strain. 300,000 compounds, 1.3% hits. inhibition, % at 7.5 µM. BacTiter-Glo, 6 h;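 active means mean replicate score, as percent of positive control median, at least 50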;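 further: strain carries kanamycin resistance gene driven by streptokinase promoter and grows in 40 µg/ml kanamycin; loss of luminescence reflects streptokinase promoter inhibition or plain growth inhibition; 0% = median of DMSO wells and 100% = positive control at its reference dose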
CSC inhib: cancer stem cell inhibition | 300,000 compounds, 1.1% hits | AID 2717 | inhibition, % at 7.5 µM | cancer stem cell-like cells viability, luminescence; in the data active means inhibition above about 75%; tested in HMLE shEcad cells
Mdm2-MdmX conf: human Mdm2/MdmX binding inhibition, confirmed; inhibition, % at 8 µM; 10,000 compounds, 55% hits; AID 489028; shares compounds with Mdm2-MdmX inh; luminescent assay; in the data active means inhibition above about 40%
Full FLuc ctr: counter-screen for Mdm2/MdmX inhibitors: full-length luciferase; shares compounds with Mdm2-MdmX inh; SaOS-2 full-length luciferase counterscreen, luminescence; inhibition, % at 8 µM; 6,200 compounds, 77% hits; AID 504607;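 active means mean inhibition at 8 µM reaching about 37%, which flags the compound as non-specific, limit read from the data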;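 further: p53-null SaOS-2 cells with luciferase driven by a doxycycline-inducible promoter; compound on cells about two nights before reading with doxycycline added after day one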
* = called active by the depositor; / = no result given; + = active, no number. Rows were chosen to be rich in hits. Some 5.4% of all compounds tested hit in one or more screens of this group.

SMILES | aSyn UTR inh | Mdm2-MdmX inh | T cruzi repl | SKKanGAS inh | CSC inhib | Mdm2-MdmX conf | Full FLuc ctr
CCCCN(CCCC)C(=S)N/N=C/c1c(C)[nH]n(-c2ccccc2)c1=O | 93* | 84* | -21 | 88* | -1 | 78* | 45*
COc1ccccc1CNC(=O)c1cc(S(=O)(=O)N2CCCCC2)c[nH]1 | 16 | -7 | 2 | -4 | 16 | / | /
Cc1ccccc1Cn1nc(C)c(NC(=O)c2sc3ccccc3c2Cl)c1C | 7 | 19 | 0 | -3 | 36 | / | /
CC(Oc1cccc(Cl)c1)C(=O)Nc1cc(Cl)ccc1N1CCOCC1 (stereo not given) | 27 | 8 | 41 | 22 | 2 | / | /
CN(C(=O)CN1C(=O)/C(=C/c2ccccc2F)SC1=S)C1CCS(=O)(=O)C1 (stereo not given) | -9 | -3 | -2 | 0 | 14 | / | /
COc1ccccc1CN(C(=O)CNC(=O)c1ccco1)C(C(=O)NCC1CCCO1)c1ccc(OC)c(OC)c1 (stereo not given) | -20 | 24 | -3 | -4 | -13 | / | /
CCCCc1cc(=O)oc2c(CN(C)C)c(O)ccc12 | 17 | -14 | -15 | 2 | 19 | / | /
Cc1cc(NS(=O)(=O)c2ccc(NC(=O)COc3ccc(Br)cc3)cc2)nc(C)n1 | -17 | -5 | -11 | 7 | -5 | / | /
CCOc1ccc(CN2CCC(C(=O)Nc3cccc(-c4ccn[nH]4)c3)CC2)cc1Cl | -51 | 61* | 11 | 7 | / | 0 | /
CCC(O)C1CCN(C(=O)c2cc(COc3ccc4ncccc4c3)on2)CC1 (stereo not given) | 9 | 15 | -21 | -4 | 0 | / | /
CCOC(=O)c1cnc(-n2nc(C)cc2C)nc1NC1CCCC1 | 25 | 76* | 52 | 97* | -6 | 42* | 43*
O=C(NCC1CC1)c1cccc2c1C(=O)c1ccc(-c3ccc(OC(F)(F)F)cc3)cc1S2(=O)=O | / | 66* | / | / | / | 8 | /
Cc1ccc(Nc2nc(N)nc(COC(=O)c3ccc(Br)o3)n2)cc1 | / | 4 | / | / | / | / | /
COc1ccc(-c2c(-c3cc(OC)c(OC)c(OC)c3)noc2C)cn1 | 76* | 54* | -9 | -3 | / | 55* | 74*
O=C(NCCN1CCOCC1)c1ccc(/C=C2\Sc3ccccc3N(Cc3ccccc3F)C2=O)cc1 | 5 | 60* | -2 | 10 | 46 | 9 | /
Cc1csc2nc(O)c(C(=O)NCCCc3ccccc3)c(=O)n12 | -19 | 61* | 9 | 35 | -3 | 70* | 21
COc1cccc(NC(=O)N2CCCC2C(=O)NCc2ccccc2F)c1 (stereo not given) | -7 | 26 | -6 | 3 | -14 | / | /
CCOC(=O)C1=C(CCl)NC(=O)NC1c1ccc2c(c1)OCO2 (stereo not given) | -14 | 59* | 0 | -3 | 3 | 27 | /
COc1ccc(-c2csc(NC(=S)NC(=O)/C=C/c3ccc(C(C)C)cc3)n2)cc1OC | 12 | 44 | 34 | 37 | 4 | / | /
O=C(NCCc1ccccc1)C1CCC(CNc2nc(=S)[nH]c3ccccc23)CC1 (stereo not given) | 34 | 96* | 11 | 6 | 45 | 6 | /
O=C(NCC1(c2ccccc2)CCCC1)C(=O)NCC1(c2ccccc2)CCCC1 | -13 | / | -13 | -2 | / | / | /
Cc1cc(C)c(NC(=O)Cn2nnc(C(=O)NCc3cccs3)c2N)c(C)c1 | 4 | 46 | -10 | 2 | -13 | / | /
O=C(NC(Nc1nc2ccc([N+](=O)[O-])cc2s1)(C(F)(F)F)C(F)(F)F)c1ccccc1Cl | 86* | 100* | 55* | 23 | 98* | 100* | 15
CSc1c(CC(=O)Nc2ccccc2)n(C)c2ccccc12 | 50 | 50* | 8 | 7 | 19 | -35 | /
COc1ccc(-c2nn(-c3ccccc3)cc2/C=C2/SC(=S)N(Cc3ccco3)C2=O)c(C)c1 | -6 | 59* | 9 | -5 | 6 | 12 | /
SMILES | aSyn UTR inh | Mdm2-MdmX inh | T cruzi repl | SKKanGAS inh | CSC inhib | Mdm2-MdmX conf | Full FLuc ctr
CC[C@]12c3[nH]c4cc(-c5ccco5)ccc4c3CCN1C(=O)[C@@H](CC(=O)NC/C=C(\C)CCC=C(C)C)C[C@@H]2C(=O)N1CCN(C(=O)c2ccco2)CC1 | / | 56* | / | / | / | -1 | /
CSc1nc(-c2ccc(C)cc2)nc(C(Cl)Cl)n1 | 32 | 97* | 56* | -1 | 72 | 95* | 40*
Cc1cccc(OCC(=O)Nc2ccccc2N2CCN(C(=O)C(C)C)CC2)c1C | -3 | 100* | 6 | 1 | -5 | 6 | /
CCCCn1c(=O)[nH]c(=O)c2c1nc(CN1C(=O)c3ccccc3S1(=O)=O)n2CCC | -1 | -13 | -3 | 0 | 1 | / | /
COc1cc(OC)cc(-c2nnc(NC(=O)c3ccc4c(c3)OCCO4)o2)c1 | -18 | 53* | -49 | 109* | 32 | 25 | /
COc1ccc(C(=O)NC(=S)NNC(=O)c2ccco2)cc1 | 8 | -20 | -19 | 53* | 21 | / | /
N#C/C(=C\c1c(Oc2ccccc2F)nc2ccccn2c1=O)C(=O)NC1CCS(=O)(=O)C1 (stereo not given) | 16 | 22 | -8 | 3 | 1 | / | /
COc1cccc(CN2CC(C(=O)NCCCn3cccn3)CCC2=O)c1 (stereo not given) | 3 | 13 | -10 | -14 | -1 | / | /
O=C1N=C(N2CCCCC2)S/C1=C\c1ccncc1 | 13 | 1 | 0 | -7 | -16 | / | /
CCCCN=Cc1c(C)[nH]n(-c2ccccc2)c1=S | -26 | -15 | 3 | -9 | 17 | / | /
CC(C)=CCc1cc(-c2oc3cc(O)cc(O)c3c(=O)c2O)ccc1O | -43 | 8 | 5 | 31 | 1 | / | /
CCOC(=O)c1[nH]c(C)c(C(=O)Nc2ccc(C)c(Cl)c2)c1C | -92 | 35 | -12 | -4 | -8 | / | /
COc1cc(C(=O)/C=C/c2cccnc2)c([N+](=O)[O-])cc1OC | -21 | 55* | -15 | 9 | 11 | 20 | /
Cc1sc2ncnc(Sc3nnnn3-c3ccccc3)c2c1C | -33 | 88* | -1 | 2 | 52 | 48* | 7
c1ccc(CCn2c3ccccc3c3nnc(SCc4ccc5nonc5c4)nc32)cc1 | 38 | 91* | 49 | 12 | / | 63* | 44*
CC(NC(=O)C1=CC=CN2CCS(=O)(=O)N=C12)c1ccc(Cl)cc1Cl (stereo not given) | / | 22 | / | / | / | / | /
Cn1c(=O)c2c(nc(-n3ccnc3)n2Cc2ccc([N+](=O)[O-])cc2)n(C)c1=O | 9 | 20 | 14 | 1 | -3 | / | /
COC(=O)c1ccc(/C=N/NC(=O)C(=O)NCc2ccccc2)cc1 | 28 | 14 | -19 | 21 | -9 | / | /
Cc1cccc(NC(=O)c2cc(-c3cccnc3)nc3c(C)cccc23)n1 | -20 | 50* | 11 | -2 | -6 | 2 | /
COCCN(C(=O)CSc1n[nH]c(-c2ccccc2)n1)c1c(N)n(CC(C)C)c(=O)[nH]c1=O | 4 | 2 | -2 | 16 | / | / | /

Screening data deposited in PubChem by several laboratories.
